Laboratory results as given in ChEMBL document CHEMBL3745687, “Synthesis and Biological Activity of 2-Methylene Analogues of Calcitriol and Related Compounds” (2015).
Activity calls are given as the source filed them. No cut-off for these calls is given here.

Experiments:
Rattus norvegicus [1] = assay: Effect on intestinal calcium transport in weanling Sprague-Dawley rat assessed as increase in ratio of serosal to mucosal calcium level at 7020 pmol/day administered as 4 consecutive daily doses measured 24 hrs after last dose relative to control; assay type: functional
Procedure, shortened: (§1)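 Same rats, on 0.47% Ca diet for 1 week, then 0.02% Ca for 2 weeks. Four intraperitoneal doses about 24 h apart were given during the last week. 24 h after the final dose, the first 10 cm of intestine was taken for calcium transport measurement by the everted gut sac method.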

HL-60 = assay: Ratio of 1alpha,25-dihydroxyvitamin D3 ED50 to compound ED50 for induction of human HL60 promyelocytes differentiation to monocytes after 4 days by NBT reduction assay; assay type: functional
Procedure, shortened: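 HL-60 promyelocyte-to-monocyte differentiation scored as percentage of cells reducing nitro blue tetrazolium. Run in duplicate, repeated twice. ED50, the concentration giving 50% maturation, taken from dose–response curves; expressed as the average ratio of 1α,25-(OH)2D3 ED50 to analogue ED50.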

Rattus norvegicus [2] = assay: Effect on intestinal calcium transport in weanling Sprague-Dawley rat assessed as increase in ratio of serosal to mucosal calcium level at 32 pmol/day administered as 4 consecutive daily doses measured 24 hrs after last dose relative to control; assay type: functional; procedure, shortened: as §1
Rattus norvegicus [3] = assay: Effect on bone calcium mobilization in weanling Sprague-Dawley rat assessed as serum calcium level at 87 pmol/day administered as 4 consecutive daily doses measured 24 hrs after last dose relative to control; assay type: functional
Procedure, shortened: (§2)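 Rats switched to a 0.47% Ca diet for 1 week, then 0.02% Ca diet for 2 weeks. Dosing started in the final week on the 0.02% Ca diet: four consecutive intraperitoneal doses about 24 h apart. Blood taken from the severed neck 24 h after the last dose. Serum calcium measured as the index of bone calcium mobilization.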

Rattus norvegicus [4] = assay: Effect on intestinal calcium transport in weanling Sprague-Dawley rat assessed as increase in ratio of serosal to mucosal calcium level at 87 pmol/day administered as 4 consecutive daily doses measured 24 hrs after last dose relative to control; assay type: functional; procedure, shortened: as §1
Rattus norvegicus [5] = assay: Effect on intestinal calcium transport in weanling Sprague-Dawley rat assessed as increase in ratio of serosal to mucosal calcium level at 780 pmol/day administered as 4 consecutive daily doses measured 24 hrs after last dose relative to control; assay type: functional; procedure, shortened: as §1
Rattus norvegicus [6] = assay: Effect on bone calcium mobilization in weanling Sprague-Dawley rat assessed as serum calcium level at 7020 pmol/day administered as 4 consecutive daily doses measured 24 hrs after last dose relative to control; assay type: functional; procedure, shortened: as §2
[7] = biological target: T1, Vitamin D3 receptor (Rattus norvegicus) (UniProt P13053); assay: Ratio of 1alpha,25-dihydroxyvitamin D3 ED50 to compound ED50 for VDR-mediated 24-hydroxylase gene expression in rat ROS 17/2.8 cells after 16 hrs by luciferase reprter assay; assay type: cell-based
T1 sequence (whole entry): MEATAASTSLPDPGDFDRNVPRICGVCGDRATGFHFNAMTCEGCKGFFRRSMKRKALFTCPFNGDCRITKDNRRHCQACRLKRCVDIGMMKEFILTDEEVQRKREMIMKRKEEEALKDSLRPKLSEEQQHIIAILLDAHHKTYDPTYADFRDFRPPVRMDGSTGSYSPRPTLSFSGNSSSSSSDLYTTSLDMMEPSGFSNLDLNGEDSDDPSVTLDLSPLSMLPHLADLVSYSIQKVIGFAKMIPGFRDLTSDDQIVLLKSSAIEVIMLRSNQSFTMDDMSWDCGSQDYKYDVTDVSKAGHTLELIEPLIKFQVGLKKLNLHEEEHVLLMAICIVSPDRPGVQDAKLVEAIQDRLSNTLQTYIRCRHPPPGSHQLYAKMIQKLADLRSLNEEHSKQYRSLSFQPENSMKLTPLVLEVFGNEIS
Procedure, shortened: (§3)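 Rat osteosarcoma cells stably transfected with a 24-hydroxylase gene reporter plasmid; luciferase activity read across a dose range. ED50 is the concentration raising luciferase activity by 50%, taken from dose–response curves. Ratio line reports 1α,25-(OH)2D3 ED50 divided by analogue ED50.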

Rattus norvegicus [8] = assay: Effect on intestinal calcium transport in weanling Sprague-Dawley rat assessed as increase in ratio of serosal to mucosal calcium level at 2340 pmol/day administered as 4 consecutive daily doses measured 24 hrs after last dose relative to control; assay type: functional; procedure, shortened: as §1
Rattus norvegicus [9] = assay: Effect on bone calcium mobilization in weanling Sprague-Dawley rat assessed as serum calcium level at 780 pmol/day administered as 4 consecutive daily doses measured 24 hrs after last dose relative to control; assay type: functional; procedure, shortened: as §2
Rattus norvegicus [10] = assay: Effect on bone calcium mobilization in weanling Sprague-Dawley rat assessed as serum calcium level at 2340 pmol/day administered as 4 consecutive daily doses measured 24 hrs after last dose relative to control; assay type: functional; procedure, shortened: as §2
[11] = biological target: T1, Vitamin D3 receptor (Rattus norvegicus); assay: Ratio of 1alpha,25-dihydroxyvitamin D3 Ki to compound Ki for full length recombinant rat vitamin D receptor by scintillation counting analysis
Procedure, shortened: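 Competitive binding against radiolabeled 1α,25-(OH)2D3 at 1 nM, with Kd of 0.2 nM used in Ki derivation from dose–response curves. Duplicate runs on two separate occasions. Reported as the average ratio of 1α,25-(OH)2D3 Ki to analogue Ki.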

Rattus norvegicus [12] = assay: Effect on bone calcium mobilization in weanling Sprague-Dawley rat assessed as serum calcium level at 32 pmol/day administered as 4 consecutive daily doses measured 24 hrs after last dose relative to control; assay type: functional; procedure, shortened: as §2
Rattus norvegicus [13] = assay: Effect on bone calcium mobilization in weanling Sprague-Dawley rat assessed as serum calcium level at 260 pmol/day administered as 4 consecutive daily doses measured 24 hrs after last dose relative to control; assay type: functional; procedure, shortened: as §2
Rattus norvegicus [14] = assay: Effect on intestinal calcium transport in weanling Sprague-Dawley rat assessed as increase in ratio of serosal to mucosal calcium level at 260 pmol/day administered as 4 consecutive daily doses measured 24 hrs after last dose relative to control; assay type: functional; procedure, shortened: as §1
[15] = biological target: T1, Vitamin D3 receptor (Rattus norvegicus); assay: Induction of VDR transcriptional activity assessed as activation of 24-hydroxylase gene expression in rat ROS 17/2.8 cells after 16 hrs by luciferase reprter assay; assay type: cell-based; procedure, shortened: as §3
Rattus norvegicus [16] = assay: Effect on bone calcium mobilization in weanling Sprague-Dawley rat assessed as serum calcium level at 16 pmol/day administered as 4 consecutive daily doses measured 24 hrs after last dose relative to control; assay type: functional; procedure, shortened: as §2
Rattus norvegicus [17] = assay: Effect on intestinal calcium transport in weanling Sprague-Dawley rat assessed as increase in ratio of serosal to mucosal calcium level at 16 pmol/day administered as 4 consecutive daily doses measured 24 hrs after last dose relative to control; assay type: functional; procedure, shortened: as §1

Row | SMILES | Ratio ED50 [7] | Ratio Ki [11] | Activity [15] | Ratio (Rattus norvegicus [1]) | Ratio ED50 (HL-60) | Ratio (Rattus norvegicus [2]) | Activity (Rattus norvegicus [3]) | Ratio (Rattus norvegicus [4]) | Ratio (Rattus norvegicus [5]) | Activity (Rattus norvegicus [6]) | Ratio (Rattus norvegicus [8]) | Activity (Rattus norvegicus [9]) | Activity (Rattus norvegicus [10]) | Activity (Rattus norvegicus [12]) | Activity (Rattus norvegicus [13]) | Ratio (Rattus norvegicus [14]) | Activity (Rattus norvegicus [16]) | Ratio (Rattus norvegicus [17])
1 | C=C1/C(=C/C=C2\CCC[C@]3(C)[C@@H]([C@H](C)CCCC(C)(C)O)CC[C@@H]23)C[C@@H](O)C(=C)[C@@H]1O | 1 | 2.5 |  | 3.2 | 0.4 | 2.3 | 0.5 mg/dL | 2.1 | 1.2 | 2.2 mg/dL | 3 | 1.3 mg/dL | 2.2 mg/dL | 0.3 mg/dL |  |  |  | 
2 | C=C1/C(=C/C=C2\CCC[C@]3(C)[C@@H]([C@@H](C)CCCC(C)(C)O)CC[C@@H]23)C[C@@H](O)C(=C)[C@@H]1O | 5 | 1.1 | Active |  | 20 | 0.9 | 0.6 mg/dL | 2.9 | 4.5 |  |  | 4 mg/dL |  | 0 mg/dL | 1.2 mg/dL | 2.6 |  | 
3 | C=C1[C@H](O)CC(=C/C=C2\CCC[C@]3(C)[C@@H]([C@@H](C)CCCC(C)(C)O)CC[C@@H]23)C[C@H]1O [DP001] | 29 | 1 |  |  | 25 |  |  |  |  |  |  |  |  |  |  |  |  | 
4 | C=C1/C(=C\C=C2/CCC[C@]3(C)[C@@H]([C@H](C)CCCC(C)(C)O)CC[C@@H]23)C[C@@H](O)C[C@@H]1O [CALCITRIOL] |  |  | Active |  |  |  | 0.3 mg/dL | 3.1 | 1.9 |  |  | 2.1 mg/dL |  |  |  |  |  | 

Further lines, with some results ahead:

Row | Ratio ED50 [7] | Ratio Ki [11] | Activity [15] | SMILES | Ratio (Rattus norvegicus [1]) | Ratio ED50 (HL-60) | Ratio (Rattus norvegicus [2]) | Activity (Rattus norvegicus [3]) | Ratio (Rattus norvegicus [4]) | Ratio (Rattus norvegicus [5]) | Activity (Rattus norvegicus [6]) | Ratio (Rattus norvegicus [8]) | Activity (Rattus norvegicus [9]) | Activity (Rattus norvegicus [10]) | Activity (Rattus norvegicus [12]) | Activity (Rattus norvegicus [13]) | Ratio (Rattus norvegicus [14]) | Activity (Rattus norvegicus [16]) | Ratio (Rattus norvegicus [17])
5 | 0.07 | 0.01 | Dose-dependent effect | C=C1/C(=C\C=C2/CCC[C@]3(C)[C@@H]([C@@H](C)CCCC(C)C)CC[C@@H]23)C[C@@H](O)C(=C)[C@@H]1O |  | 0.7 |  | 0.4 mg/dL |  |  | 4.8 mg/dL |  | 3.3 mg/dL |  |  |  |  |  | 
6 | 10 | 1.1 | Active | C=C1/C(=C\C=C2/CCC[C@]3(C)[C@@H]([C@@H](C)CCCC(C)(C)O)CC[C@@H]23)C[C@@H](O)C(=C)[C@@H]1O | 7.3 | 29 | 5 | 2.8 mg/dL | 5.4 | 9.3 | 6 mg/dL |  | 5.9 mg/dL |  | 1.1 mg/dL | 3.4 mg/dL | 5 | 0.7 mg/dL | 3
7 | 0.07 | 0.01 | Dose-dependent effect | C=C1/C(=C\C=C2/CCC[C@]3(C)[C@@H]([C@H](C)CCCC(C)C)CC[C@@H]23)C[C@@H](O)C(=C)[C@@H]1O | 6 | 0.07 |  | 0.9 mg/dL | 4.6 | 5.8 | 6 mg/dL |  | 3.8 mg/dL |  |  |  |  |  | 
8 | 1 | 1.4 |  | C=C1/C(=C\C=C2/CCC[C@]3(C)[C@@H]([C@H](C)CCCC(C)(C)O)CC[C@@H]23)C[C@@H](O)C(=C)[C@@H]1O | 9.2 | 0.7 | 2.4 | 2.2 mg/dL | 5.1 | 5.2 | 7.3 mg/dL |  | 5 mg/dL |  | 1.4 mg/dL |  |  |  | 
